# In ChEMBL document CHEMBL2202999, “Synthesis of bivalent lactosides and their activity as sensors for differences between lectins in inter- and intrafamily comparisons” (Bioorg Med Chem Lett, 2012):
# How the values were obtained:
# [1] = test system: CHO; assay: Inhibition of binding of biotinylated chicken galectin-8S to CHO cells at 1 mM by cytofluorometry; type: cell-based; conditions: Gallus gallus
# Procedure, shortened: (§1)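 Labeled lectin, with or without inhibitor, was incubated with aliquots of cell suspensions from the same passage: human SW480 colon adenocarcinoma cells for Erythrina agglutinin, CHO cells for the galectins. Binding was quantified by cytofluorometry as % positive cells and mean fluorescence intensity. Readings were normalized between a lectin-only control (100%) and a no-lectin background (0%). Runs were done in triplicate across at least three independent series.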
# [2] = test system: SW480; assay: Inhibition of binding of biotinylated Erythrina crista-galli agglutinin to SW480 cells at 0.2 mM by cytofluorometry; type: cell-based; procedure, shortened: as §1
# [3] = biological target: T1, Galectin-3 (Gallus gallus) (UniProt A4GTP0); assay: (§2) Inhibition of binding of biotinylated truncated chicken galectin-3 to CHO cells at 2 mM by cytofluorometry; type: cell-based; procedure, shortened: as §1
# T1 sequence (whole entry): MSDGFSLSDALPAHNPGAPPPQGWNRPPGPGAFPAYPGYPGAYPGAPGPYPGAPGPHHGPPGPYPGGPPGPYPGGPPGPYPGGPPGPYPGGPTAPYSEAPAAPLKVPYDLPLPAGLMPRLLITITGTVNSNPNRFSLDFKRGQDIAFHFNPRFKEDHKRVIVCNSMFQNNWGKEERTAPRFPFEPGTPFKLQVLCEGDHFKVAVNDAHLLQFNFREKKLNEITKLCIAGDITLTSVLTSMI
# [4] = Inhibition of binding of biotinylated chicken galectin-8N to surface immobilized asialofetuin by solid phase assay relative to free lactose; set-up: species or system Gallus gallus
# Procedure, shortened: (§3)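 Asialofetuin was adsorbed to microtiter wells at a constant coating amount, and its N-glycans served as ligand. Biotinylated lectin at a lectin-specific concentration was added with inhibitor. IC50 (mM) was normalized to lactose, and potency was expressed relative to free lactose. Assays were run in triplicate across up to five independent series.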
# [5] = Inhibition of binding of biotinylated chicken galectin-8N to surface immobilized asialofetuin by solid phase assay; set-up: species or system Gallus gallus; procedure, shortened: as §3
# [6] = Inhibition of binding of biotinylated chicken galectin-8L to surface immobilized asialofetuin by solid phase assay relative to free lactose; set-up: species or system Gallus gallus
# Procedure, shortened: (§4)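 Asialofetuin was adsorbed to microtiter wells at a constant coating amount, and its N-glycans served as ligand. Biotinylated lectin at a lectin-specific concentration was added with inhibitor. Assays were run in triplicate across up to five independent series.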
# [7] = Inhibition of binding of biotinylated chicken galectin-8L to surface immobilized asialofetuin by solid phase assay; set-up: species or system Gallus gallus; procedure, shortened: as §3
# [8] = Inhibition of binding of biotinylated chicken galectin-8S to surface immobilized asialofetuin by solid phase assay relative to free lactose; set-up: species or system Gallus gallus; procedure, shortened: as §3
# [9] = Inhibition of binding of biotinylated chicken galectin-8S to surface immobilized asialofetuin by solid phase assay; set-up: species or system Gallus gallus; procedure, shortened: as §3
# [10] = biological target: T2, Galectin-3 (Gallus gallus, UniProt A4GTP0); assay: Inhibition of binding of biotinylated truncated chicken galectin-3 to surface immobilized asialofetuin by solid phase assay relative to free lactose; procedure, shortened: as §4
# T2 sequence (A4GTP0 whole entry): T1 sequence (whole entry)
# [11] = biological target: T2, Galectin-3; assay: Inhibition of binding of biotinylated truncated chicken galectin-3 to surface immobilized asialofetuin by solid phase assay; procedure, shortened: as §4
# [12] = biological target: T2, Galectin-3; assay: Inhibition of binding of biotinylated chicken galectin-3 to surface immobilized asialofetuin by solid phase assay relative to free lactose; procedure, shortened: as §3
# [13] = biological target: T2, Galectin-3; assay: Inhibition of binding of biotinylated chicken galectin-3 to surface immobilized asialofetuin by solid phase assay; procedure, shortened: as §4
# [14] = Inhibition of binding of biotinylated chicken galectin-2 to surface immobilized asialofetuin by solid phase assay relative to free lactose; set-up: species or system Gallus gallus; procedure, shortened: as §3
# [15] = Inhibition of binding of biotinylated chicken galectin-2 to surface immobilized asialofetuin by solid phase assay; set-up: species or system Gallus gallus; procedure, shortened: as §3
# [16] = biological target: T3, Beta-galactoside-binding lectin (Gallus gallus, UniProt P07583); assay: Inhibition of binding of biotinylated chicken galectin-1B to surface immobilized asialofetuin by solid phase assay; procedure, shortened: as §3
# T3 sequence (P07583 whole entry): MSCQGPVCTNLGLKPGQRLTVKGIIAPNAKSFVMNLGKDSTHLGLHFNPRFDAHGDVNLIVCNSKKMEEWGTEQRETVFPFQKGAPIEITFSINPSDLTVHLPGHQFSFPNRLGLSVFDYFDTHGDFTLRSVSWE
# [17] = Inhibition of binding of biotinylated Erythrina crista-galli agglutinin to surface immobilized asialofetuin by solid phase assay relative to free lactose; procedure, shortened: as §3
# [18] = Inhibition of binding of biotinylated Erythrina crista-galli agglutinin to surface immobilized asialofetuin by solid phase assay; procedure, shortened: as §4
# [19] = Inhibition of binding of biotinylated Viscum album agglutinin to surface immobilized asialofetuin by solid phase assay relative to free lactose; procedure, shortened: as §4
# [20] = Inhibition of binding of biotinylated Viscum album agglutinin to surface immobilized asialofetuin by solid phase assay; procedure, shortened: as §3
# [21] = biological target: T3, Beta-galactoside-binding lectin; assay: Inhibition of binding of biotinylated chicken galectin-1B to surface immobilized asialofetuin by solid phase assay relative to free lactose; procedure, shortened: as §3
# [22] = Inhibition of binding of biotinylated chicken galectin-1A to surface immobilized asialofetuin by solid phase assay relative to free lactose; set-up: species or system Gallus gallus; procedure, shortened: as §3
# [23] = Inhibition of binding of biotinylated chicken galectin-1A to surface immobilized asialofetuin by solid phase assay; set-up: species or system Gallus gallus; procedure, shortened: as §3
# [24] = biological target: T1, Galectin-3 (Gallus gallus); conditions: CHO, 0.25 mM
# [25] = biological target: Galectin-3 (Gallus gallus) (UniProt A4GTP0); assay: as §2; type: cell-based; procedure, shortened: as §1; remark: listed apart in the source
# [26] = biological target: Galectin-3 (Gallus gallus) (UniProt A4GTP0); assay: (§5) Inhibition of binding of biotinylated chicken galectin-3 to CHO cells at 1 mM by cytofluorometry; type: cell-based; procedure, shortened: as §1
# [27] = biological target: T1, Galectin-3 (Gallus gallus); assay: as §5; type: cell-based; procedure, shortened: as §1; remark: listed apart in the source
Compound,inhibition [1] [%],inhibition [2] [%],relative potency [4],IC50 [5] [µM],IC50 [6] [µM],IC50 [7] [µM],IC50 [8] [µM],IC50 [9] [µM],IC50 [10] [µM],IC50 [11] [µM],relative potency [12],IC50 [13] [µM],relative potency [14],IC50 [15] [µM],IC50 [16] [µM],relative potency [17],IC50 [18] [µM],relative potency [19],IC50 [20] [µM],IC50 [23] [µM],further results
OC[C@H]1O[C@@H](O[C@H]2[C@H](O)[C@@H](O)[C@H](n3cc(-c4ccc(-c5cn([C@@H]6O[C@H](CO)[C@@H](O[C@@H]7O[C@H](CO)[C@H](O)[C@H](O)[C@H]7O)[C@H](O)[C@H]6O)nn5)cc4)nn3)O[C@@H]2CO)[C@H](O)[C@@H](O)[C@H]1O,34,85,3.2,500,2800,1800,2600,700,1500,3100,15.7,70,5,1200,1500,1.8,600,4.6,130,220,inhibition [3]: 44%; relative potency [21]: 2.7; relative potency [22]: 2.3; inhibition [24]: 39%
O=C1NCc2ccc(cc2)CNC(=O)[C@@H]2O[C@@H](C/C=C/C[C@H]3O[C@H]1[C@@H](OCc1cn([C@@H]4O[C@H](CO)[C@@H](O[C@@H]5O[C@H](CO)[C@H](O)[C@H](O)[C@H]5O)[C@H](O)[C@H]4O)nn1)[C@H](OCc1ccccc1)[C@H]3OCc1ccccc1)[C@@H](OCc1ccccc1)[C@H](OCc1ccccc1)[C@H]2OCc1cn([C@@H]2O[C@H](CO)[C@@H](O[C@@H]3O[C@H](CO)[C@H](O)[C@H](O)[C@H]3O)[C@H](O)[C@H]2O)nn1,,88,5.3,300,8300,600,4500,400,800,5300,13.8,80,8.6,700,600,1.4,800,2.5,240,1600,relative potency [21]: 6.7; relative potency [22]: 0.3
"LACTOSE, ANHYDROUS [listing 1 of 2 here]",,,,1600,,5000,,1800,,,,,,6000,,,,,600,500,
"LACTOSE, ANHYDROUS [listing 2 of 2 here]",39,86,,,,,,,,,,,,,,,,,,,inhibition [25]: 67%; inhibition [26]: 75%
O=C(/C=C/C(=O)N[C@@H]1O[C@H](CO)[C@@H](O[C@@H]2O[C@H](CO)[C@H](O)[C@H](O)[C@H]2O)[C@H](O)[C@H]1O)N[C@@H]1O[C@H](CO)[C@@H](O[C@@H]2O[C@H](CO)[C@H](O)[C@H](O)[C@H]2O)[C@H](O)[C@H]1O,70,89,,800,,4500,700,2500,,4200,,600,,1400,1300,,1200,,550,360,inhibition [3]: 47%; inhibition [27]: 45%
C=CC[C@@H]1O[C@@H](C(=O)NCc2ccc(CNC(=O)[C@H]3O[C@H](CC=C)[C@H](OCc4ccccc4)[C@@H](OCc4ccccc4)[C@@H]3OCc3cn([C@@H]4O[C@H](CO)[C@@H](O[C@@H]5O[C@H](CO)[C@H](O)[C@H](O)[C@H]5O)[C@H](O)[C@H]4O)nn3)cc2)[C@H](OCc2cn([C@@H]3O[C@H](CO)[C@@H](O[C@@H]4O[C@H](CO)[C@H](O)[C@H](O)[C@H]4O)[C@H](O)[C@H]3O)nn2)[C@@H](OCc2ccccc2)[C@@H]1OCc1ccccc1,,,4,400,2100,2400,600,3000,900,5000,78.6,14,9.2,650,460,0.8,1300,0.5,1300,1400,relative potency [21]: 8.7; relative potency [22]: 0.5
